Measured values published in ChEMBL document CHEMBL3808358, “Rational Design of Small Peptides for Optimal Inhibition of Cyclooxygenase-2: Development of a Highly Effective Anti-Inflammatory Agent” (J Med Chem, 2016).
Activity calls are given as the source filed them. No cut-off for these calls is given here. Residues, ends and D or L forms follow the SMILES beside them. *: point of attachment. Cbz = O=C(OCc1ccccc1)*

What was measured:
Mus musculus [1] = assay: Analgesic activity in Swiss albino mouse assessed as reduction in capsaicin-induced paw licking at 10 mg/kg, ip dosed 30 mins before capsaicin injection measured for 10 mins; type: functional, organism-based
Method in brief: (§1)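 Swiss albino mice of either sex (25-35 g), kept at 22 ± 2 °C on a 12 h light/dark cycle with free food and water. 5 animals per group. Capsaicin (1.6 μg in 20 μL) is injected into the plantar surface of the hind paw. Pain is scored as the number of paw lickings over 10 min.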

[2] = target: Prostaglandin G/H synthase 1 (Homo sapiens) (UniProt P23219); assay: Inhibition of COX1 in healthy human whole blood assessed as calcium ionophore A23187-stimulated TXB2 level at 1 uM preincubated for 60 mins followed by A23187 addition measured after 30 mins by ELISA; type: tissue-based
Method in brief: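 Fresh venous blood from a healthy volunteer is collected in EDTA. 1 mL samples receive compound, indomethacin or DMSO vehicle (final 1 μM). After 60 min, A23187 is added (final 50 μM). After 30 min, samples are centrifuged at 4 °C and TxB2 in plasma is measured by ELISA, read at 420 nm. Samples are run in duplicate.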

Mus musculus [3] = assay: Analgesic activity in Swiss albino mouse assessed as reduction in formalin-induced paw flinches in inflammatory phase at 5 mg/kg, ip dosed 30 mins before formalin injection measured after 15 to 30 mins; type: functional, organism-based
Method in brief: (§2)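 Swiss albino mice of either sex (25-35 g). 20 μL of 2% formalin is injected into the plantar surface of the right hind paw 30 min after treatment. Hind paw flinches are counted for the neurogenic phase (0-5 min) and the inflammatory phase (15-30 min). Results are given as mean ± SEM.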

Mus musculus [4] = assay: Antiinflammatory activity in Swiss albino mouse assessed as reduction in carrageenan-induced paw edema at 10 mg/kg, ip dosed 30 mins before carrageenan injection measured up to 300 mins by vernier calliper method relative to control; type: functional, organism-based
Mus musculus [5] = assay: Analgesic activity in Swiss albino mouse assessed as reduction in formalin-induced paw flinches in neurogenic phase at 5 mg/kg, ip dosed 30 mins before formalin injection measured up to 5 mins; type: functional, organism-based; method in brief: as §2
[6] = target: T1, Prostaglandin G/H synthase 1 (Ovis aries, UniProt P05979); assay: Inhibition of ovine COX1 assessed as reduction in PGH2-derived PGF2alpha using arachidonic acid as substrate preincubated for 10 mins followed by substrate addition measured after 2 mins by enzyme immunoassay
T1 sequence (P05979 whole entry): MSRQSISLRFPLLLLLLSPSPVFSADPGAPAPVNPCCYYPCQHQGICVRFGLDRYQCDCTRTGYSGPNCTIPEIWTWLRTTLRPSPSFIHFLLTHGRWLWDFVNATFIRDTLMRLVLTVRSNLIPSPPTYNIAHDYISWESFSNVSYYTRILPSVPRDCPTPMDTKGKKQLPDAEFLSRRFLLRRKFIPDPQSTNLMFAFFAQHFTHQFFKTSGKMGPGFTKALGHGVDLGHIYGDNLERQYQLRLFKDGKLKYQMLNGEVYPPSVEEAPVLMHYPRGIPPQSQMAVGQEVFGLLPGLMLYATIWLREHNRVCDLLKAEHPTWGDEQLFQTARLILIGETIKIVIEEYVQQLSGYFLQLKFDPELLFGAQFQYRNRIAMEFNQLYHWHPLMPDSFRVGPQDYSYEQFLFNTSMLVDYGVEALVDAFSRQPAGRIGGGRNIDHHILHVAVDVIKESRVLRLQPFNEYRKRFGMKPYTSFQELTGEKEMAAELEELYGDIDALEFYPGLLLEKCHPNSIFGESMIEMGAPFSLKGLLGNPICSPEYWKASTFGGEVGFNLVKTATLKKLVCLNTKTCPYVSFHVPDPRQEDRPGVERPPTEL
Method in brief: (§3)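 Ovine COX-1 and human recombinant COX-2 with heme are preincubated with inhibitor for 10 min at 37 °C. Arachidonic acid is then added for 2 min at 37 °C. Prostaglandins are quantified by competitive AChE-tracer EIA, read at 420 nm. Four concentrations (10^-5 to 10^-8 M) are tested in triplicate. IC50 is taken from the dose-response curve of the mean % inhibition.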

[7] = target: T2, Prostaglandin G/H synthase 2 (Homo sapiens, UniProt P35354); assay: Inhibition of human recombinant COX2 assessed as reduction in PGH2-derived PGF2alpha using arachidonic acid as substrate preincubated for 10 mins followed by substrate addition measured after 2 mins by enzyme immunoassay
T2 sequence (P35354 whole entry): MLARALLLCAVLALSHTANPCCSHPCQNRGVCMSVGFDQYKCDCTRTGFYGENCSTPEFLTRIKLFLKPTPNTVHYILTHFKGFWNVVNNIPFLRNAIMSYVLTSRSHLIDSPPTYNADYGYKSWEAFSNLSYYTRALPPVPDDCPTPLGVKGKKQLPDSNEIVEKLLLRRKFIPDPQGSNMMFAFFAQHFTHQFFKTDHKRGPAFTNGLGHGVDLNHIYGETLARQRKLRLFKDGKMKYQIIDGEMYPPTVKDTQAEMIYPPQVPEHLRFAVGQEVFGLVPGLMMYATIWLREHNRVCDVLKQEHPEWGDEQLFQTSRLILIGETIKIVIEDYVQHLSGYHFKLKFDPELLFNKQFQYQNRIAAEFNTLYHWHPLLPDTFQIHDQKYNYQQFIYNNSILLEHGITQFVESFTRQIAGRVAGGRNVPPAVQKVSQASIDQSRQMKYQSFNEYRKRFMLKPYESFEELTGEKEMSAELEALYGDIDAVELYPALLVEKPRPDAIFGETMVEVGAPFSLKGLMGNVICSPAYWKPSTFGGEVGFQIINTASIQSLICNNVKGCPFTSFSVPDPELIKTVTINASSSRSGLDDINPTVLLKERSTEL

[8] = Selectivity index, ratio of IC50 for ovine COX1 to IC50 for human recombinant COX2; method in brief: as §3
Mus musculus [9] = assay: Analgesic activity in Swiss albino mouse assessed as reduction in capsaicin-induced paw licking at 5 to 10 mg/kg, ip dosed 30 mins before capsaicin injection measured for 10 mins; type: functional, organism-based; method in brief: as §1

Sequence of Prostaglandin G/H synthase 1 (Homo sapiens) (P23219 whole entry): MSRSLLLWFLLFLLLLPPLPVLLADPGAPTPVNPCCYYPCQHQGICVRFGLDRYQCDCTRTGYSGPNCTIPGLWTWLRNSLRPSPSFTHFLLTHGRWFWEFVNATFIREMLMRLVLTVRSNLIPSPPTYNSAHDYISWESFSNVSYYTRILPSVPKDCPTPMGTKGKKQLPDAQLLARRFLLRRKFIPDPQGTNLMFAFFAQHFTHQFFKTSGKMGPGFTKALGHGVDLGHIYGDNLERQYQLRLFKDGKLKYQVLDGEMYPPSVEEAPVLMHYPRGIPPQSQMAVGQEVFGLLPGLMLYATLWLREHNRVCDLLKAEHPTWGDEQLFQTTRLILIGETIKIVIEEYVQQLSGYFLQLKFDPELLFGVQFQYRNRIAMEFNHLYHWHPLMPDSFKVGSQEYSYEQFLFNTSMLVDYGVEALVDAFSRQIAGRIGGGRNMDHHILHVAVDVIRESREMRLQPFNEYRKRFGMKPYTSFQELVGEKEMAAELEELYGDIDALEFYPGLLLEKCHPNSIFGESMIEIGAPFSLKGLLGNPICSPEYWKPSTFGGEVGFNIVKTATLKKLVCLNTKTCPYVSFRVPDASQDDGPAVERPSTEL

Structure (SMILES)	IC50 [6] [µM]	IC50 [7] [µM]	Ratio IC50 [8]	other results
COc1ccc2c(c1)c(CC(=O)O)c(C)n2C(=O)c1ccc(Cl)cc1				Activity (Mus musculus [1]): Active; Activity [2]: 2.7 ng/mL
O=C(O)Cc1ccccc1Nc1c(Cl)cccc1Cl				Activity (Mus musculus [3]): Active; Activity (Mus musculus [4]): Active; Activity (Mus musculus [5]): inactive
COC(=O)[C@H](CC(C)C)NC(=O)[C@@H](NC(=O)[C@H](C)NC(=O)CNC(=O)OCc1ccccc1)C(C)C (Cbz-GAVL-OMe)	> 10	22		
CC(C)C[C@H](NC(=O)[C@H](Cc1ccccc1)NC(=O)CNC(=O)CNC(=O)OCc1ccccc1)C(=O)O (Cbz-GGFL-OH)	3	0.5	6	
COC(=O)[C@H](CC(C)C)NC(=O)[C@H](Cc1ccccc1)NC(=O)CNC(=O)CNC(=O)OCc1ccccc1 (Cbz-GGFL-OMe)	> 10	20		
CC(C)C[C@H](NC(=O)CNC(=O)[C@@H](NC(=O)OCc1ccccc1)C(C)C)C(=O)N[C@@H](C)C(=O)O (Cbz-VGLA-OH)	0.3	0.05	6	
CC(C)C[C@H](NC(=O)CNC(=O)[C@@H](NC(=O)OCc1ccccc1)C(C)C)C(=O)O (Cbz-Val-Gly-Leu-OH)	> 10	28		
CC(C)[C@H](NC(=O)OCc1ccccc1)C(=O)NCC(=O)O (Cbz-Val-Gly-OH)	> 10	55		
COC(=O)[C@@H](NC(=O)[C@H](C)NC(=O)CN)C(C)C (H-Gly-Ala-Val-OMe)	> 10	10	> 1	
COC(=O)[C@H](CC(C)C)NC(=O)CNC(=O)[C@@H](N)C(C)C (H-Val-Gly-Leu-OMe)	> 10	10		

Second part, led by results:

IC50 [6] [µM]	IC50 [7] [µM]	Ratio IC50 [8]	Structure (SMILES)	other results
> 10	8		CC(C)C[C@H](NC(=O)[C@@H](NC(=O)[C@H](C)NC(=O)CNC(=O)OCc1ccccc1)C(C)C)C(=O)O (Cbz-GAVL-OH)	
3	0.3	10	CC(C)C[C@H](NC(=O)[C@H](C)NC(=O)[C@@H](NC(=O)CNC(=O)OCc1ccccc1)C(C)C)C(=O)O (Cbz-GVAL-OH)	
> 10	19		COC(=O)[C@H](CC(C)C)NC(=O)[C@H](C)NC(=O)[C@@H](NC(=O)CNC(=O)OCc1ccccc1)C(C)C (Cbz-GVAL-OMe)	
> 10	3	> 3	CC(C)[C@H](NC(=O)[C@H](C)NC(=O)CNC(=O)OCc1ccccc1)C(=O)O (Cbz-Gly-Ala-Val-OH)	
8	0.1	80	COC(=O)[C@@H](NC(=O)[C@H](C)NC(=O)CNC(=O)OCc1ccccc1)C(C)C (Cbz-Gly-Ala-Val-OMe)	Activity (Mus musculus [9]): Active
> 10			O=C(O)CNC(=O)CNC(=O)OCc1ccccc1 (Cbz-Gly-Gly-OH)	
> 10	1	> 10	COC(=O)CNC(=O)CNC(=O)OCc1ccccc1 (Cbz-Gly-Gly-OMe)	
> 10	0.08	> 125	COC(=O)[C@H](C)NC(=O)[C@H](CC(C)C)NC(=O)CNC(=O)[C@@H](NC(=O)OCc1ccccc1)C(C)C (Cbz-VGLA-OMe)	Activity (Mus musculus [9]): Active
> 10	56		COC(=O)[C@H](CC(C)C)NC(=O)CNC(=O)[C@@H](NC(=O)OCc1ccccc1)C(C)C (Cbz-Val-Gly-Leu-OMe)	
> 10	75		COC(=O)CNC(=O)[C@@H](NC(=O)OCc1ccccc1)C(C)C (Cbz-Val-Gly-OMe)	
> 10	0.4	> 25	CC(C)C[C@H](NC(=O)[C@H](Cc1ccccc1)NC(=O)CNC(=O)CN)C(=O)O (H-GGFL-OH)	
9	0.2	45	CC(C)[C@H](NC(=O)[C@H](C)NC(=O)CN)C(=O)O (H-Gly-Ala-Val-OH)	
